Results as given in ChEMBL document CHEMBL1123036, “Synthesis and antiallergic activities of 1,3-oxazolo[4,5-h]quinolines” (J Med Chem, 1985).
pIC50: −log10 of the molar value. One block for each compound: values may come before it.

Tests used:
Rattus norvegicus [1] = species: Rattus norvegicus; experiment: (§1) In vitro ability to inhibit antigen-induced release of histamine (AIR) from rat peritoneal mast cells; assay type: functional
Summary of the method: (§2)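 Peritoneal cells collected from rats by lavage, containing 5–10% mast cells. Antigen-induced histamine release was quantified radioenzymatically rather than fluorometrically: samples were incubated with [¹⁴C]methyl-S-adenosylmethionine and histamine-N-methyltransferase prepared from rat kidneys.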

Rattus norvegicus [2] = species: Rattus norvegicus; experiment: Percentage inhibition against passive cutaneous anaphylaxis in rat, when injected perorally; assay type: functional
Summary of the method: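 Rat passive cutaneous anaphylaxis, an IgE-mediated cutaneous wheal formation model; compounds given orally before antigen challenge; read-out is percent inhibition of wheal formation.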

Rattus norvegicus [3] = experiment: Percentage inhibition against passive cutaneous anaphylaxis after injecting 10 mg/kg intraperitoneally in rat; assay type: functional; details: route intraperitoneal; for inhibition in vivo at 10 mg/kg: Rattus norvegicus, ip
Summary of the method: (§3)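 Rat passive cutaneous anaphylaxis: the read-out was inhibition of IgE-mediated cutaneous wheal formation after antigen challenge. Compounds were given by the route and dose stated on the line.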

Rattus norvegicus [4] = species: Rattus norvegicus; experiment: In vitro ability to inhibit antigen-induced release of histamine (AIR) from rat peritoneal mast cells; the compound was tested at a concentration of 50 uM.; assay type: functional, cell-based
Rattus norvegicus [5] = experiment: Percentage inhibition against passive cutaneous anaphylaxis after injecting 125 mg/kg perorally in rat; assay type: functional; details: route oral; summary of the method: as §3
Rattus norvegicus [6] = species: Rattus norvegicus; experiment: Ability to inhibit passive cutaneous anaphylaxis in rat, when compound was injected perorally.; assay type: functional; summary of the method: as §3
Rattus norvegicus [7] = experiment: Percentage inhibition against passive cutaneous anaphylaxis after injecting 10 mg/kg perorally in rat; assay type: functional; details: route oral; summary of the method: as §3
Rattus norvegicus [8] = experiment: Percentage inhibition of 30 mg/kg compound against antigen-induced release of histamine (AIR) from rat mast cells; assay type: functional
Rattus norvegicus [9] = species: Rattus norvegicus; experiment: as §1; assay type: functional, cell-based; summary of the method: as §2
Rattus norvegicus [10] = experiment: Ability to inhibit passive cutaneous anaphylaxis in rat, when compound was injected intraperitoneally; assay type: functional; details: ip; summary of the method: as §3
Rattus norvegicus [11] = species: Rattus norvegicus; experiment: Ability to inhibit passive cutaneous anaphylaxis in rat, when compound was injected perorally; assay type: functional; summary of the method: as §3
Rattus norvegicus [12] = species: Rattus norvegicus; experiment: In vitro ability to inhibit antigen-induced release of histamine (AIR) from rat peritoneal mast cells.; assay type: functional
Summary of the method: (§4)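 Rat peritoneal cells were collected by lavage and contained 5–10% mast cells. Histamine was measured by a radioenzymatic method instead of fluorometry, because some test agents fluoresce. Samples were incubated with [¹⁴C]methyl-S-adenosylmethionine and histamine-N-methyltransferase prepared from rat kidneys.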

Rattus norvegicus [13] = species: Rattus norvegicus; experiment: Ability to inhibit anaphylactically induced release of histamine (AIR) from rat peritoneal mast cells; assay type: functional, cell-based; summary of the method: as §2
Rattus norvegicus [14] = experiment: Percentage inhibition against passive cutaneous anaphylaxis in rat, when injected intraperitoneally; assay type: functional; summary of the method: as §3
Rattus norvegicus [15] = species: Rattus norvegicus; experiment: In vitro ability to inhibit antigen-induced release of histamine (AIR) from rat mast cells; assay type: functional, cell-based; summary of the method: as §4
Rattus norvegicus [16] = experiment: Ability to inhibit passive cutaneous anaphylaxis in rat, when compound was injected intraperitoneally.; assay type: functional; details: ip; summary of the method: as §3
Rattus norvegicus [17] = species: Rattus norvegicus; experiment: In vitro ability to inhibit antigen-induced release of histamine (AIR) from rat mast cells; histamine release was assayed by a radioenzymatic method; assay type: functional, cell-based; summary of the method: as §4
Rattus norvegicus [18] = experiment: Ability to inhibit passive cutaneous anaphylaxis in rat, when […] injected perorally; assay type: functional; details: route oral; summary of the method: as §3
Rattus norvegicus [19] = experiment: Percentage inhibition against passive cutaneous anaphylaxis after injecting 25 mg/kg perorally in rat; assay type: functional; details: route oral; summary of the method: as §3

SMILES: COc1ccccc1C(=O)n1c(=O)oc2c3ncccc3c(Cl)cc21
Inhibition (Rattus norvegicus [1]): 16%
Inhibition (Rattus norvegicus [2]): 34%

SMILES: CCOC(=O)Cc1nc2cc(Cl)c3cccnc3c2o1
inhibition in vivo at 10 mg/kg (Rattus norvegicus [3]): 9%

SMILES: Oc1nc2cc(Cl)c3cccnc3c2o1
% inhibition (Rattus norvegicus [4]): 18%
inhibition in vivo at 125 mg/kg (Rattus norvegicus [5]): 14%

SMILES: Cn1c(=O)oc2c3ncccc3c(Cl)cc21
ED50 (Rattus norvegicus [6]): 102 mg/kg
inhibition in vivo at 125 mg/kg (Rattus norvegicus [5]): 51%

SMILES: O=C(O)c1nc2cc(Cl)c3cccnc3c2o1
inhibition in vivo at 10 mg/kg (Rattus norvegicus [3]): 47%

SMILES: Clc1cc2nc(-c3ccccc3)oc2c2ncccc12
inhibition in vivo at 10 mg/kg (Rattus norvegicus [7]): 3%
inhibition in vivo at 30 mg/kg (Rattus norvegicus [8]): < 30%

pIC50 (Rattus norvegicus [9]): 7.00
SMILES: CCOC(=O)c1nc2cc(Cl)c3cccnc3c2o1
inhibition in vivo at 10 mg/kg (Rattus norvegicus [3]): 59%

SMILES: CC(=O)n1c(=O)oc2c3ncccc3ccc21
ED50 (Rattus norvegicus [10]): 10 mg/kg
ED50 (Rattus norvegicus [11]): 4 mg/kg
Inhibition (Rattus norvegicus [12]): <30%

SMILES: Clc1cc2ncoc2c2ncccc12
inhibition in vivo at 10 mg/kg (Rattus norvegicus [7]): 28%

pIC50 (Rattus norvegicus [9]): 4.48
SMILES: Cc1nc2cc(Cl)c3cccnc3c2o1
inhibition in vivo at 10 mg/kg (Rattus norvegicus [7]): 15%

SMILES: O=C(/C=C/c1ccccc1)n1c(=O)oc2c3ncccc3c(Cl)cc21
Inhibition (Rattus norvegicus [1]): 18%
Inhibition (Rattus norvegicus [2]): 0%

SMILES: COc1ccccc1NC(=O)Oc1cccc2cccnc12
pIC50 (Rattus norvegicus [13]): 5.70

pIC50 (Rattus norvegicus [9]): 7.52
SMILES: Clc1cc2nc(C(Cl)(Cl)Cl)oc2c2ncccc12
Inhibition (Rattus norvegicus [14]): 28%

SMILES: CCOC(=O)n1c(=O)oc2c3ncccc3c(Cl)cc21
Inhibition (Rattus norvegicus [2]): 43%

SMILES: CC(=O)n1c(=O)oc2c3ncccc3c(Cl)cc21
Inhibition (Rattus norvegicus [2]): 15%

pIC50 (Rattus norvegicus [15]): 5.52
SMILES: O=C([O-])c1cc(=O)c2c(OCC(O)COc3cccc4oc(C(=O)[O-])cc(=O)c34)cccc2o1.[Na+].[Na+] [CROMOLYN SODIUM]
ED50 (Rattus norvegicus [16]): 6 mg/kg

pIC50 (Rattus norvegicus [17]): 6.52
SMILES: COC(=O)c1nc2cc(Cl)c3cccnc3c2o1 [QUAZOLAST]
ED50 (Rattus norvegicus [18]): 0.5 mg/kg
ED50 (Rattus norvegicus [16]): 0.1 mg/kg
inhibition in vivo at 10 mg/kg (Rattus norvegicus [3]): 100%

SMILES: Oc1nc2ccc3cccnc3c2o1
inhibition in vivo at 25 mg/kg (Rattus norvegicus [19]): 0%

SMILES: CN(C)C(=O)n1c(=O)oc2c3ncccc3c(Cl)cc21
Inhibition (Rattus norvegicus [1]): 0%

pIC50 (Rattus norvegicus [9]): 6.52
SMILES: O=C([O-])c1nc2cc(Cl)c3cccnc3c2o1.[Na+]
Inhibition (Rattus norvegicus [3]): 51%
